# Screens from PubChem.
# This is a sample that favours compounds with a hit; in the whole collection about 2.9% have one here.
# ADAM17 inh = ADAM17 inhibitors, primary screen, biochemical, QFRET. Disintegrin and metalloproteinase domain-containing protein 17 (Homo sapiens), P78536. recombinant ADAM17, EDANS/DABCYL FRET peptide cleavage. inhibition, % at 6.95 µM. actives 0.83% (n = 370,000). AID 720648, 2013;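 active = inhibition above the mean of compounds lying between control limits plus 3 SD, set per campaign, cut at about 8.5% in these data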
# Target sequence (P78536 215-824 limits assumed): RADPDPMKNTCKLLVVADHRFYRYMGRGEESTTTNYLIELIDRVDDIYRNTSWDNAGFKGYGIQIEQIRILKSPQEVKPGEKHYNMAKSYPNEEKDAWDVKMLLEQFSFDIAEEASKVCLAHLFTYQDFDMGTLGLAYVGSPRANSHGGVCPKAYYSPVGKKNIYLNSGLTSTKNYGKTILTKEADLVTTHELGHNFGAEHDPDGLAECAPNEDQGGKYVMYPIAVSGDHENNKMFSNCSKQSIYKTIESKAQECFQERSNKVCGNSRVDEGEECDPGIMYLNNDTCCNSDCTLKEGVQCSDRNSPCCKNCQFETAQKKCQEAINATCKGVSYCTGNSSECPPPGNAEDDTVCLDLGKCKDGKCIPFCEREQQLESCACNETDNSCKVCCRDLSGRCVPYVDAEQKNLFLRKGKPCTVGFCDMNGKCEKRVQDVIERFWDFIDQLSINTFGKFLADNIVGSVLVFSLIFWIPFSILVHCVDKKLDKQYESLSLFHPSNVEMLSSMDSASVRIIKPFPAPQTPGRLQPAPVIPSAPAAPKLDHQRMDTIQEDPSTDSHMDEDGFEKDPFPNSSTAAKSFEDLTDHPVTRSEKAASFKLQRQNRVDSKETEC
# Arr AP2 block = inhibitors of beta-arrestin/AP2 binding, primary screen, biochemical, GPCR trafficking, flow cytometry; FITC-arrestin peptide / GST-AP2 beads; AP2 beta2 appendage carries R879A mutation; inhibition, % at 10 µM; AID 504490, 2011; actives 0.31% (n = 340,000); beta-arrestin 1 C-terminal peptide binding to AP2 beta2-adaptin appendage (human);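 active = inhibition above a set limit, near 3 SD of compounds lacking own fluorescence, cut at about 54% in these data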
#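 Material – AP2 appendage R879A on GSH beads · Buffer or medium – PBS with 0.05% Tween 20 and 0.1% BSA · Probe or stimulus – fluorescein-tagged arrestin peptide at 50 nM final · Incubation – compound with beads 12 min RT, then probe 1 h RT · Detection – high-throughput flow cytometry of beads, ex 488, em 535 nm · Evaluation – percent response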
# FAS TE block = FAS thioesterase domain inhibitors, primary screen, biochemical, fluorescence intensity, uHTS | Fatty acid synthase (Homo sapiens), P49327 | recombinant FAS-TE, OMFH fluorogenic substrate, fluorescence endpoint | inhibition, % at 15 µM | actives 0.67% (n = 360,000) | AID 602261, 2012;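 active = compounds whose normalised, plate-corrected inhibition of enzyme fluorescence in the single-dose primary screen is 50% or more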
# CaV13 ICDI inh = Primary screen for inhibitors of IQ motif and Ca2+-dependent inactivation inhibitor domain binding in CACNA1D, Förster resonance energy transfer in living cells, … | HEK cells, CFP/YFP FRET ICDI-IQ, plate reader, 10 min; percent FRET-ratio fall versus neutral wells | actives 0.098% (n = 340,000) | inhibition, % at 12.3 µM | AID 743397;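 active = mean replicate inhibition of at least 30% and at least 1% of replicates passing that level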
# NRP1-CendR mod = modulators of CendR peptide binding to NRP-1, primary screen, biochemical, fluorescence polarization, uHTS. Neuropilin-1 (Homo sapiens), O14786. FAM-RPARPAR peptide binding to NRP-1. inhibition, % at 25 µM. actives 0.85% (n = 360,000). AID 602438, 2012;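 active = inhibition or corrected inhibition above about 18%, plus a signal ratio from 0.5 to 1.5, limit read from the data, passing the limit was not always enough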
# ADAM10 inh = human ADAM10 inhibitors, primary screen, biochemical, QFRET, HTS | inhibition, % at 7 µM | recombinant ADAM10, EDANS/DABCYL FRET peptide cleavage, 3 h | actives 0.62% (n = 370,000) | Disintegrin and metalloproteinase domain-containing protein 10 (Homo sapiens), O14672;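 active = inhibition above a per-campaign cutoff equal to the mean of compounds falling between control-based bounds plus 3 SD, cut at about 20% in these data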
# ADAM10 confirm = human ADAM10 inhibitors, confirmation, biochemical, QFRET, triplicate; ADAM10 QFRET peptide cleavage, EDANS fluorescence; actives 1% (n = 2,100); shares compounds with ADAM10 inh; inhibition, % at 6.95 µM; AID 743208, 2013;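 active = inhibition above about 20% chosen separately for each screening run, limit read from the data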
# ADAM17 ctr = ADAM17 inhibitors, counter-screen for ADAM10 exosite inhibitor project, biochemical, QFRET, high throughput | actives 0.5% (n = 2,100) | ADAM17 QFRET peptide cleavage, EDANS fluorescence | inhibition, % at 6.95 µM | shares compounds with ADAM10 inh;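 active = mean triplicate inhibition above the solvent-only control wells' mean plus 3 SD, cut at about 12% in these data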
# ADAM10 counter = ADAM10 inhibitors, counter-screen for ADAM17 exosite inhibitor project, biochemical, FRET, human ADAM10 | shares compounds with ADAM17 inh | recombinant ADAM10, EDANS/DABCYL FRET peptide cleavage, 3 h | inhibition, % at 6.95 µM | actives 47% (n = 2,900);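 active = mean inhibition over the triplicate runs exceeds the activity threshold set in the earlier primary screen, cut at about 20% in these data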
# ADAM17 confirm = ADAM17 inhibitors, hit retest, confirmation, biochemical, QFRET peptide cleavage; recombinant ADAM17, EDANS/DABCYL QFRET peptide cleavage; actives 65% (n = 2,900); inhibition, % at 6.95 µM; AID 743257, 2014; shares compounds with ADAM17 inh;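 active = mean inhibition across replicates above the hit cutoff set in the primary screen, cut at about 8.5% in these data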
# Numbers stand for hits; i = inactive; nt = no result given.
SMILES,ADAM17 inh,Arr AP2 block,FAS TE block,CaV13 ICDI inh,NRP1-CendR mod,ADAM10 inh,ADAM10 confirm,ADAM17 ctr,others
COc1cccc(CNC(=O)COC(=O)c2c(C)nn(-c3ccccc3)c2Cl)c1,i,i,i,i,i,i,nt,nt,
C#CCN(C[C@H]1[C@H](OC(=O)NCc2ccco2)[C@H](OC(=O)NCc2ccco2)C[C@H]2C(=O)N(c3ccccc3)C(=O)[C@@H]12)S(=O)(=O)c1ccc(C)cc1,i,nt,i,i,i,20.9,i,i,
C[C@@H]1CCC(=O)N(CC[C@H](Sc2ccc(Br)cc2)c2ccccc2)CC1,16.1,i,i,i,i,21.5,i,i,ADAM10 counter=21.3;ADAM17 confirm=11.4
Nc1ccc(N=Nc2ccccc2)c(N)n1,i,i,i,i,i,i,nt,nt,
COc1cccc(C(=O)NNC(=O)C(=O)Nc2ccc(C)c(Cl)c2)c1,i,i,i,i,i,65.2,33.2,i,
COc1ccc(NC(=O)COC(=O)c2c3c(nc4ccccc24)CCCC3)cc1Cl,12,i,i,i,i,23,i,i,ADAM10 counter=30;ADAM17 confirm=19
CCOc1ccc(N2CC(C(=O)Nc3cccc(S(=O)(=O)N4CCCCC4)c3)CC2=O)cc1 (centres undefined),i,i,i,i,i,21.9,i,i,
CCc1cccc(OCCCCNCCCOC)c1,i,i,i,i,i,i,nt,nt,
CC/C=C\[C@H](O)[C@H](O)C1=C(C)C(=O)[C@]2(O1)C(=O)N[C@@](OC)(C(=O)c1ccccc1)C2O (some centres undefined),i,i,i,nt,i,63.2,i,i,
O=C(Nc1ccc(S(=O)(=O)N2CCOCC2)cc1)c1ccc2c(c1)S(=O)(=O)c1ccccc1C2=O,i,i,i,i,i,i,nt,nt,
C#CC1(O)CCCC2C3CCC4CC(OC(C)=O)CCC4(C)C3C(=O)CC21C (centres undefined),i,i,i,i,i,23.9,i,i,
CC1(C(=O)Nc2ccc3c(c2)OCO3)Cc2c(-c3cccc(C(F)(F)F)c3)ccnc2O1 (centres undefined),10,nt,i,i,i,21,i,i,ADAM10 counter=24;ADAM17 confirm=13
Nc1cc(OC(=O)c2c(F)cccc2Cl)nn1S(=O)(=O)c1ccccc1,12,i,i,i,i,28,i,i,ADAM10 counter=i;ADAM17 confirm=11
COc1ccc(/C=C(/NC(=O)c2cccc([N+](=O)[O-])c2)C(=O)O)cc1OC,i,i,i,i,i,i,nt,nt,
COC(=O)C1=C(C)N(CCCC(=O)O)C(=O)NC1c1ccc(Br)cc1 (centres undefined),i,i,i,i,i,i,nt,nt,
Cc1ccc(NC(=O)CCC(=O)N/N=C/c2cccnc2)cc1,i,i,i,i,i,i,nt,nt,
O=C(COC(=O)c1ccccc1C(=O)OCC(=O)NCCc1c[nH]c2ccccc12)NCCc1c[nH]c2ccccc12,9.1,i,i,i,i,25,i,i,ADAM10 counter=28;ADAM17 confirm=11
Cc1ccccc1N1CC2=C(C1=O)C(c1ccccc1)NC(=O)N2C (centres undefined),i,i,i,i,i,i,nt,nt,
COc1ccc(Cc2nc3c4c(ncn3n2)Oc2c(ccc3ccccc23)C4c2ccc(OC)c(OC)c2)cc1 (centres undefined),i,i,i,i,i,i,nt,nt,
CN(C(=O)c1cccc(NC(=O)Cc2cccc(NC(=O)C3CCN(S(=O)(=O)c4cccc([N+](=O)[O-])c4)CC3)c2)c1)C1CC1,i,i,i,i,i,i,nt,nt,
CC(C)CN1C(=O)[C@]2(CC(=O)N(C)C2c2ccccc2)c2cc(-n3cc(-c4ccccc4)nn3)ccc21 (some centres undefined),i,nt,nt,nt,nt,i,nt,nt,
CCOC(=O)C1=C(COC(=O)c2ccccc2OC)NC(=O)NC1C (centres undefined),i,i,i,i,i,i,nt,nt,
CCCCCCCCN1C(=O)[C@H](CC(=O)NCc2ccc(OC)c(OC)c2)C[C@@]2(C(=O)OCC)CCCC=C12,12.8,nt,i,i,i,30.9,i,i,ADAM10 counter=41.0;ADAM17 confirm=22.1
COc1ccc(S(=O)(=O)Nc2cccc(-c3ccc(N4CCCCCC4)nn3)c2)c(OC)c1,i,i,i,i,i,i,nt,nt,
CCOc1cc(N2CCCC2)ccc1[N+](=O)[O-],9.3,i,i,i,i,20.2,i,i,ADAM10 counter=i;ADAM17 confirm=i
SMILES,ADAM17 inh,Arr AP2 block,FAS TE block,CaV13 ICDI inh,NRP1-CendR mod,ADAM10 inh,ADAM10 confirm,ADAM17 ctr,others
Cc1ccc(OC(C)C(=O)Nc2ccc(Cl)cn2)c([N+](=O)[O-])n1 (centres undefined),i,i,i,i,i,i,nt,nt,
COc1ccc(NC(=O)C2(C)Cc3c(-c4cccc(C(F)(F)F)c4)ccnc3O2)cn1 (centres undefined),12,nt,i,i,i,26,i,i,ADAM10 counter=i;ADAM17 confirm=12
O=C(c1ccc(COc2ccc(Cl)cc2)o1)N1N=C(C(F)F)CC1(O)C(F)F (centres undefined),13.2,i,i,i,i,34.5,i,i,ADAM10 counter=i;ADAM17 confirm=i
O=C(C1CC(=O)N(c2ccc(F)c(Cl)c2)C1)N1CCOCC1 (centres undefined),i,nt,i,i,i,i,nt,nt,
O=C(COC(=O)c1cccc(NS(=O)(=O)c2ccc(F)c(F)c2)c1)NC(=O)NC1CCCCC1,12.9,i,i,i,i,28.0,i,i,ADAM10 counter=i;ADAM17 confirm=10.5
COc1ccc(CCN2C(=O)c3[nH]nc(-c4ccccc4O)c3C2c2cccc(O)c2)cc1OC (centres undefined),9.1,i,i,i,i,29.5,i,i,ADAM10 counter=33.3;ADAM17 confirm=14.3
CC(C)Cn1c(N)c(C(=O)COC(=O)c2ccc3ccccc3n2)c(=O)n(C)c1=O,i,i,i,i,i,i,nt,nt,
COc1cccc(C=NN(C)c2c([N+](=O)[O-])cc(C(F)(F)F)cc2[N+](=O)[O-])c1O,12,nt,i,i,i,24,i,i,ADAM10 counter=27;ADAM17 confirm=16
O=C(c1ccc(C(F)(F)F)cc1)N1CCC(=O)N([C@H](COCc2ccc(C(F)(F)F)cc2)Cc2ccccc2)CC1,12.2,nt,i,i,i,27.7,i,i,ADAM10 counter=28.3;ADAM17 confirm=16.1
O=C(COc1ncnc2ccccc12)Nc1cccc([N+](=O)[O-])c1,i,i,i,i,i,i,nt,nt,
